Source: publication PMC4629469 (Bioorganic & medicinal chemistry letters, 2015)

Key:
[1] = target: T1, M5 recombinant human mAChRs (Homo sapiens, UniProt P08912); assay: [3H]NMS binding to CHO cell membranes expressing M5 mAChR; settings: vs compound 1
T1 sequence (P08912 1-532): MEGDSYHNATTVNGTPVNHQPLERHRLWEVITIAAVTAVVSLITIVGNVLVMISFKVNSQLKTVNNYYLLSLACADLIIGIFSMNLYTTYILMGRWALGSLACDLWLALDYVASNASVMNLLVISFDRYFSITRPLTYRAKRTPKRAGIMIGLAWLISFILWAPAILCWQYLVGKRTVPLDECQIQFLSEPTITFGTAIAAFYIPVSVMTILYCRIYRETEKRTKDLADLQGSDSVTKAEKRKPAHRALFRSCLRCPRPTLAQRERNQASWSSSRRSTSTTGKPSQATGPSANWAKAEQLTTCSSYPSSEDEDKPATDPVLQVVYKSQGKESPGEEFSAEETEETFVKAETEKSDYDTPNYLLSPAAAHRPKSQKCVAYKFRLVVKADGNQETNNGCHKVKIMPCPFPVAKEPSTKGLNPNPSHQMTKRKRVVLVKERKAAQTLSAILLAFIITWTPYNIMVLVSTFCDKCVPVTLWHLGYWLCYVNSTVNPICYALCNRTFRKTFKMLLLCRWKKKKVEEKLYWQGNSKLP

[2] = target: M3 recombinant human mAChRs (Homo sapiens, UniProt P20309); assay: [3H]NMS binding to CHO cell membranes expressing M3 mAChR; settings: vs compound 1
Chain of M3 recombinant human mAChRs (P20309 whole entry): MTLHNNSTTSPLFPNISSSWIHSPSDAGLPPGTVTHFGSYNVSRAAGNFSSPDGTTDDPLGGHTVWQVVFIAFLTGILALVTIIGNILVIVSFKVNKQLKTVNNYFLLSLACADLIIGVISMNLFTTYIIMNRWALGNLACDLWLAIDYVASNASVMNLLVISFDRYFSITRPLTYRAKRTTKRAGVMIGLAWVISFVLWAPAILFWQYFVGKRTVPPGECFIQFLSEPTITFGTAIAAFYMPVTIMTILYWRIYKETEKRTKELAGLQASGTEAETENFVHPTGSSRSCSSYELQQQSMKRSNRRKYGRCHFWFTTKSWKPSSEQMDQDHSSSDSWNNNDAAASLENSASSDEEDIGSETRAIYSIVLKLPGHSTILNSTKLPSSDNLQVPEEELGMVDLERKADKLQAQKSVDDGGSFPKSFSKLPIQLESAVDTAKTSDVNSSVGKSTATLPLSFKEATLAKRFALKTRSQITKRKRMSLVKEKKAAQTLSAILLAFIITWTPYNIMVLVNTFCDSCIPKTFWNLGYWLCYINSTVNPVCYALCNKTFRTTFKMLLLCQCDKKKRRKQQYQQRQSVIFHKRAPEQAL

[3] = system: M1, M3, and M5 human mAChRs; assay: [3H]NMS binding, comparison over all three mAChR subtypes
How it was run: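 Membranes from CHO cells stably expressing recombinant human M1, M3 or M5 mAChR. Inhibition of [3H]N-methylscopolamine binding by the test compound gives IC50, which is converted to Ki by the Cheng–Prusoff equation. Ki is the mean ± SEM of three independent experiments, each run in duplicate. Subtype comparisons use these Ki values at each receptor.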

[4] = target: T2, M1 recombinant human mAChRs (Homo sapiens, UniProt P11229); assay: [3H]NMS binding to CHO cell membranes expressing M1 mAChR; settings: vs compound 1
T2 sequence (P11229 1-460): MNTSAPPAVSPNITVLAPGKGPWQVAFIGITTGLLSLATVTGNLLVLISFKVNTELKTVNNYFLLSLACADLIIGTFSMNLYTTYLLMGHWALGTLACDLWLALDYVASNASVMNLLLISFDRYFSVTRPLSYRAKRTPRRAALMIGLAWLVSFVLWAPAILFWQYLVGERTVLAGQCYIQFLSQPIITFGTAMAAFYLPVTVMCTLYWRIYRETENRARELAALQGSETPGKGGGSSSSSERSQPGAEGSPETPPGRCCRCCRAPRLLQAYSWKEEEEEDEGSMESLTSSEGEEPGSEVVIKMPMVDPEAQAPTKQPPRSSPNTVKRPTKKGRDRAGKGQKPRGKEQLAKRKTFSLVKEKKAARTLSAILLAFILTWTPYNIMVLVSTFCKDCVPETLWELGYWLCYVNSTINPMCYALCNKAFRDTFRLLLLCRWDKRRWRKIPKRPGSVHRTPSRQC

| SMILES | decrease of affinity at M5 compared with compound 1 [1] [%] | fold higher affinity at M3 compared with compound 1 [2] [fold] | subtype selectivity ([3]; M5 over M1 and M3) | fold higher affinity at M1 compared with compound 1 [4] [fold] | fold increase in affinity of the reverse ester ([3]; 6a vs 4a, all three mAChRs) [fold] |
| --- | --- | --- | --- | --- | --- |
| COc1ccc(CCOC(=O)C2(c3ccccc3)CCN(C)CC2)cc1OC [Compound 4a] | 30 | 19 | not subtype selective | 2 | – |
| COc1ccc(CCC(=O)OCC2(c3ccccc3)CCN(C)CC2)cc1OC [Compound 6a] | – | – | – | – | 1 to 3 |
